Assay results of several laboratories.
Compare with care: the assays were run in different laboratories.
Observed: cell growth or viability

| Structure (SMILES) | cell line | assay | conditions | quantity | result |
| --- | --- | --- | --- | --- | --- |
| CCOC(=O)CCc1ccccc1OP(=O)(OC[C@H]1O[C@@H](n2cnc3c(N)nc(N)nc32)[C@](C)(O)[C@@H]1O)Oc1ccccc1CCC(=O)OCC | Huh-7 | – | replicon | CC50 | > 10 µM |
| CC(C)(CO)C(=O)SCCOP(=O)(NCc1ccccc1)OC[C@H]1O[C@@H](n2cnc3c(=O)[nH]c(N)nc32)[C@](C)(O)[C@@H]1O (mixture of isomers) | Huh-7 | – | replicon | CC50 | > 10 µM |
| CCCCCCCCCCOc1cc2c(O)c(C(=O)OCC)cnc2cc1OCC | Huh-7 | – | 72 h | IC50 | > 100 µM |
| CCC/C=C/C=C/C(=O)O[C@H]1/C(=C/C(=O)OC)C[C@H]2C[C@H]([C@@H](C)O)OC(=O)C[C@H](O)C[C@@H]3C[C@H](OC(C)=O)C(C)(C)[C@](O)(C[C@@H]4C/C(=C/C(=O)OC)C[C@H](/C=C/C(C)(C)[C@]1(O)O2)O4)O3 | BGM | MTS | 5 days | CC50 | ~100 µM |
| COC(=O)[C@@H]1[C@@H](c2ccccc2)[C@]2(c3ccc(OC)cc3)Oc3cc(OC)cc(OC)c3[C@@]23N=C(C)N[C@@]13O | HepG2 | MTT | 24 h | CC50 | 0.0658 µM |
| CC(C)(C)C(O)C(Oc1ccc(-c2ccccc2)cc1)n1cncn1 (centres unmarked) | Huh-7 | MTT | 24 h | CC50 | > 400 µM |
| O=c1c(O[C@@H]2O[C@H](CO)[C@@H](O)[C@H](O)[C@H]2O)c(-c2ccc(O)cc2)oc2cc(O)cc(O)c12 | HepG2 | WST-1 | – | IC50 | 37.8 µM |
| CC(C)[C@H](N)C(=O)N1CCC[C@H]1B(O)O | HEK-293T | ATP luminescence | 60 µM, 5 days | viability | 97% |
